In ChEMBL document CHEMBL1133797, “Synthesis and structure--activity analysis of novel dihydropyridine derivatives to overcome multidrug resistance” (Bioorg Med Chem Lett, 2001) one finds IC50, Resistance index and Activity data, which are given here for 15 compounds.

For experiment [1], the species on record is Rattus norvegicus. Kind of experiment: Calcium antagonistic activity determined by the inhibitory effect on high-potassium depolarization-induced contracture in isolated rat aorta. The format is functional.
Experiment [2] has as its system KB 3-1. Kind of experiment: Resistance index determined as the ratio of IC50 of doxorubicin with compound (1 ug/mL) in KB VJ300 cells divided by the control tested in vitro. It is filed as functional, Homo sapiens.
Experiment [3] has as its system Mus musculus. As to the kind of experiment: Survival days of vincristine (0.1 mg/kg, ip) treated mice after 30 mg/kg, ip dose divided by survival days of mice treated by vincristine (0.1 mg/kg, ip) alone. The format is functional. Conditions: route intraperitoneal. In short, it runs like this: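 In P388 leukemia-bearing mice, the test agent was dosed at 30 mg/kg ip with vincristine 0.1 mg/kg ip. Survival time was recorded. The value (%) is the ratio of survival days under the combination to survival days under vincristine 0.1 mg/kg ip alone.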

The test system of experiment [4] is Mus musculus. Kind of experiment: Survival days of vincristine (0.1 mg/kg, ip) treated mice after 100 mg/kg, ip dose divided by survival days of mice treated by vincristine (0.1 mg/kg, ip) alone. Conditions: route intraperitoneal. It is filed as functional. In short, it runs like this: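 Mice bearing P388 leukemia cells were given vincristine 0.1 mg/kg ip together with the test agent at 100 mg/kg ip. Survival days were recorded. Antitumor activity (%) is survival days with the combination divided by survival days of mice given vincristine 0.1 mg/kg ip alone.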

`CCCCCC1C(C(=O)OCCCc2cccnc2)=C(C)N=C(C)/C1=C(/O)OCCCN1CCN(C(c2ccccc2)c2ccccc2)CC1` (stereo unspecified): in experiment [1], the IC50 (in general, the concentration that gives 50% inhibition) amounted to 175 µM. Besides, the Resistance index in experiment [2] came out at 1.1. Also, the Activity in experiment [3] was found to be 143%.
Consider `CCCCCC1C(C(=O)OCCCc2ccccn2)=C(C)N=C(C)/C1=C(/O)OCCCN1CCN(C(c2ccccc2)c2ccccc2)CC1` (stereo unspecified), for which the Resistance index in experiment [2] was 1.7. The Activity in experiment [4] is on record as 120%.
For the compound `CCCCCC1C(C(=O)OCCc2ccc(N(C)C)cc2)=C(C)N=C(C)/C1=C(/O)OCCCc1cccnc1` (stereo unspecified), in experiment [1], the IC50 worked out at 45 µM. Moreover, the Resistance index in experiment [2] stood at 1.8. This compound also registered an Activity in experiment [4] of 125%.
With `CCCCCC1C(C(=O)OCCCc2ccccc2)=C(C)N=C(C)/C1=C(/O)OCCCc1ccccc1` (stereo unspecified), in experiment [2], the Resistance index was 22.7.
On to `CCCCCC1C(C(=O)OCCN(C)Cc2ccccc2)=C(C)N=C(C)/C1=C(/O)OCCN(C)Cc1ccccc1` (stereo unspecified), for which, in experiment [1], the concentration for half-maximal inhibition (IC50) turned out to be 115 µM. In addition, the Resistance index in experiment [2] stood at 3.9. Also, in experiment [4], the Activity is 128%.
With `CCCCCC1C(C(=O)O/C=C/Cc2cccnc2)=C(C)N=C(C)/C1=C(/O)O/C=C/Cc1cccnc1` (stereo unspecified), the Resistance index in experiment [2] was determined as 1.8. In experiment [4], the Activity is given as 89%.
With `CCCCCC1C(C(=O)OCCCc2ccncc2)=C(C)N=C(C)/C1=C(/O)OCCCN1CCN(C(c2ccccc2)c2ccccc2)CC1` (stereo unspecified), the Resistance index in experiment [2] is recorded as 1.
With `COC(=O)C1=C(C)NC(C)=C(C(=O)OCCN(C)Cc2ccccc2)C1c1cccc([N+](=O)[O-])c1` (stereo unspecified) [NICARDIPINE], the IC50 in experiment [1] was 1.4 µM.
Consider `CCCCCC1C(C(=O)OCCCc2cccnc2)=C(C)N=C(C)/C1=C(/O)OCCCc1cccnc1` (stereo unspecified), for which the IC50 in experiment [1] came to 46 µM. Also, the Resistance index in experiment [2] was 2. Further, the Activity in experiment [4] turned out to be 161%.
On to `CCCCCC1C(C(=O)OCCCc2cccnc2)=C(C)N=C(C)/C1=C(/O)OCCCN1CCN(Cc2ccccc2)CC1` (stereo unspecified), for which the IC50 in experiment [1] was found to be 33 µM. In addition, in experiment [2], the Resistance index was 1. Moreover, the Activity in experiment [4] is reported as 150%.
For `CCCCCC1C(C(=O)OCCCN2CCN(Cc3ccccc3)CC2)=C(C)N=C(C)/C1=C(/O)OCCCN1CCN(Cc2ccccc2)CC1` (stereo unspecified) the same measures were 230 µM, 1.1 and 127%.
Regarding `CCCCCC1C(C(=O)OCCc2ccc(N(C)C)cc2)=C(C)N=C(C)/C1=C(/O)OCCCN1CCN(C(c2ccccc2)c2ccccc2)CC1` (stereo unspecified), the Resistance index in experiment [2] was 23.5.
With `CC1=NC(C)=C(C(=O)OCc2ccncc2)C(C2=C(C)SCCS2)/C1=C(\O)OCc1ccncc1` (stereo unspecified), in experiment [1], the IC50 is 8.7 µM.
Turning to `CCCCCC1C(C(=O)OCCc2ccc(N(C)C)cc2)=C(C)N=C(C)/C1=C(/O)OCCc1ccc(N(C)C)cc1` (stereo unspecified), the Resistance index in experiment [2] turned out to be 11.2.
In the case of `CCCCCC1C(C(=O)OCCN(C)Cc2ccccc2)=C(C)N=C(C)/C1=C(/O)OCCCc1cccnc1` (stereo unspecified), the IC50 in experiment [1] came out at 135 µM. Further, in experiment [2], the Resistance index is 1.4. For the same compound, the Activity in experiment [4] was 144%.
